Experimental data: ChEMBL document CHEMBL2375262, “Thiazolidin-4-one and thiazinan-4-one derivatives analogous to rosiglitazone as potential antihyperglycemic and antidyslipidemic agents” (2013)

Columns and labels:
Type in all cases: functional
Mus musculus [1] = experiment: Insulin resistance reversal activity in db/db mouse assessed as decrease in plasma insulin level at 30 mg/kg, po qd administered 15 days measured on day 16 by ELISA relative to vehicle-treated control; design: scale not given: the % may be the effect or the level left
Method in brief: (§1)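 db/db males, 10-12 weeks, >40 g, baseline glucose 180-300 mg/dl, n=6 per group. Oral suspension in 1% gum acacia given once daily for days 1-15; vehicle controls. At study end, retro-orbital plasma insulin was measured by ELISA. Groups were compared by Dunnett's test.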

Mus musculus [2] = experiment: Antidyslipidemic activity in db/db mouse assessed as increase in plasma HDL-cholesterol level at 30 mg/kg, po qd administered 15 days […] relative to vehicle-treated control
Mus musculus [3] = experiment: Antidyslipidemic activity in db/db mouse assessed as decrease in plasma total cholesterol level at 30 mg/kg, po qd administered 15 days measured on day 16 […] relative to vehicle-treated control; design: scale not given: the % may be the effect or the level left
Method in brief: (§2)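 Male db/db mice, 10-12 weeks old, over 40 g. After a 3-day vehicle run-in, animals with blood glucose 180-300 mg/dl were placed in groups of six and gavaged once daily on days 1-15 with a suspension in 1% gum acacia. Controls received vehicle. Terminal retro-orbital plasma was assayed for triglycerides, total and HDL-cholesterol with colorimetric kits. Dunnett's test was used.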

Mus musculus [4] = experiment: Antidyslipidemic activity in db/db mouse assessed as decrease in plasma triglycerides level at 30 mg/kg, po qd administered 15 days measured on day 16 by ELISA relative to vehicle-treated control; design: scale not given: the % may be the effect or the level left; settings: in the assay text read “by colorimetric assay” for “by ELISA”; method in brief: as §2
Mus musculus [5] = experiment: Antihyperglycemic activity in db/db mouse assessed as inhibition of post prandial blood glucose level at 30 mg/kg, po qd administered 15 days by OGTT relative to vehicle-treated control; settings: 360 h
Method in brief: (§3)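 Male db/db mice, 10-12 weeks, >40 g, with blood glucose 180-300 mg/dl; six per group. Dosed orally once daily in 1% gum acacia on days 1-15, with vehicle controls. Blood glucose was read daily. OGTT on days 10 and 15 after an overnight fast: glucose at -30, 0, 30, 60, 90 and 120 min around an oral 3.0 g/kg glucose load. Activity was taken from AUC versus control; Dunnett's test.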

Mus musculus [6] = experiment: Antihyperglycemic activity in db/db mouse assessed as inhibition of post prandial blood glucose level at 30 mg/kg, po qd administered 15 days measured on day 10 by OGTT relative to vehicle-treated control; method in brief: as §3
Mus musculus [7] = experiment: Antihyperglycemic activity in db/db mouse assessed as reduction of blood glucose level at 30 mg/kg, po qd measured daily for 15 days relative to vehicle-treated control; design: scale not given: the % may be the effect or the level left; method in brief: as §3
L6 [8] = experiment: Antihyperglycemic activity in rat L6 cells assessed as increase in 2-deoxy-[3H]-D-glucose uptake at 10 uM after 18 hrs by liquid scintillation counting analysis relative to control
Method in brief: (§4)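 L6 myoblasts were differentiated to myotubes in DMEM with 2% FBS, then treated for 18 h. After washes, cells took up 3 µCi 2-deoxy-[3H]D-glucose plus 20 µM unlabelled 2-deoxyglucose in HEPES-buffered saline for 15 min. Cells were lysed in 0.1 N NaOH and counted by scintillation; results are % increase over control.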

3T3-L1 = experiment: Induction of adipogenesis in mouse 3T3L1 cells assessed as accumulation of lipid droplets at 10 uM measured on day 9 by Oil Red O staining method relative to control
Method in brief: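 3T3-L1 preadipocytes, 2 days post-confluence, were induced with 0.5 mM IBMX, 0.25 µM dexamethasone and insulin in DMEM/10% FBS with compound present. After 3 days, medium changed to insulin alone, then to DMEM/10% FBS. On day 9, lipid droplets were stained with 0.36% Oil Red O in 60% isopropanol for 30 min and examined by microscope.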

Mus musculus [9] = experiment: Insulin resistance reversal activity in db/db mouse assessed as decrease in plasma insulin level at 100 mg/kg, po qd administered 15 days measured on day 16 by ELISA relative to vehicle-treated control; design: scale not given: the % may be the effect or the level left; method in brief: as §1
Mus musculus [10] = experiment: Antidyslipidemic activity in db/db mouse assessed as increase in plasma HDL-cholesterol level at 100 mg/kg, po qd administered 15 days […] relative to vehicle-treated control
Mus musculus [11] = experiment: Antidyslipidemic activity in db/db mouse assessed as decrease in plasma total cholesterol level at 100 mg/kg, po qd administered 15 days […] relative to vehicle-treated control; design: scale not given: the % may be the effect or the level left
Mus musculus [12] = experiment: Antidyslipidemic activity in db/db mouse assessed as decrease in plasma triglycerides level at 100 mg/kg, po qd administered 15 days […] relative to vehicle-treated control; design: scale not given: the % may be the effect or the level left
Mus musculus [13] = experiment: Antihyperglycemic activity in db/db mouse assessed as inhibition of post prandial blood glucose level at 100 mg/kg, po qd administered 15 days by OGTT relative to vehicle-treated control; settings: 360 h; method in brief: as §3
Mus musculus [14] = experiment: Antihyperglycemic activity in db/db mouse assessed as inhibition of post prandial blood glucose level at 100 mg/kg, po qd administered 15 days measured on day 10 by OGTT relative to vehicle-treated control; method in brief: as §3
Mus musculus [15] = experiment: Antihyperglycemic activity in db/db mouse assessed as reduction of blood glucose level at 100 mg/kg, po qd measured daily for 15 days relative to vehicle-treated control; design: scale not given: the % may be the effect or the level left; method in brief: as §3
L6 [16] = experiment: Antihyperglycemic activity in rat L6 cells assessed as increase in 2-deoxy-[3H]-D-glucose uptake at 50 uM after 18 hrs by liquid scintillation counting analysis relative to control; method in brief: as §4

Compound	Activity (Mus musculus [1])	Activity (Mus musculus [2])	Activity (Mus musculus [3])	Activity (Mus musculus [4])	inhibition in vivo at 30 mg/kg (Mus musculus [5])	inhibition in vivo at 30 mg/kg (Mus musculus [6])	Activity (Mus musculus [7])	Activity (L6 [8])	Activity (3T3-L1)	Activity (Mus musculus [9])	Activity (Mus musculus [10])	Activity (Mus musculus [11])	Activity (Mus musculus [12])	inhibition in vivo at 100 mg/kg (Mus musculus [13])	inhibition in vivo at 100 mg/kg (Mus musculus [14])	Activity (Mus musculus [15])	Activity (L6 [16])
CN(CCOc1ccc(C2NC(=O)CCS2)cc1)c1ccccn1 (configuration not stated)	28.8%	1.46%	15.1%	13.2%	-44.9%	-40.8%	30.4%	53.5%	–	–	–	–	–	–	–	–	–
CN(CCOc1ccc(C2SCCC(=O)N2C2CC2)cc1)c1ccccn1 (configuration not stated)	26.6%	3.38%	29.5%	29.9%	-27.9%	-20.4%	22.4%	69.5%	–	–	–	–	–	–	–	–	–
CC(C)N1C(=O)CCSC1c1ccc(OCCN(C)c2ccccn2)cc1 (configuration not stated)	–	–	–	–	–	–	–	14.8%	–	–	–	–	–	–	–	–	–
CCCCN1C(=O)CCSC1c1ccc(OCCN(C)c2ccccn2)cc1 (configuration not stated)	–	–	–	–	–	–	–	35.4%	–	–	–	–	–	–	–	–	–
CN(CCOc1ccc(C2SCCC(=O)N2Cc2ccccc2)cc1)c1ccccn1 (configuration not stated)	21.5%	6.47%	9.88%	25.6%	-42.6%	-29.4%	19.1%	33%	–	–	–	–	–	–	–	–	–
CCCCN1C(=O)C[S+]([O-])C1c1ccc(OCCN(C)c2ccccn2)cc1 (configuration not stated)	24.6%	39.6%	10.8%	19.2%	-27.2%	-12.9%	25.9%	–	–	–	–	–	–	–	–	–	–
CN(CCOc1ccc(C2N(Cc3ccccc3)C(=O)C[S+]2[O-])cc1)c1ccccn1 (configuration not stated)	20.4%	20%	–	18.4%	-20.2%	-6.4%	22.1%	45.5%	–	–	–	–	–	–	–	–	–
CCCCN1C(=O)CS(=O)(=O)C1c1ccc(OCCN(C)c2ccccn2)cc1 (configuration not stated)	28.8%	25.7%	7.2%	14.7%	–	–	30.2%	51.3%	–	–	–	–	–	–	–	–	–
CN(CCOc1ccc(C2SCC(=O)N2C2CC2)cc1)c1ccccn1 (configuration not stated)	31.8%	8.8%	12.6%	15.6%	-40.9%	-26.6%	25.6%	67.2%	3.87%	–	–	–	–	–	–	–	–
CCCCN1C(=O)CSC1c1ccc(OCCN(C)c2ccccn2)cc1 (configuration not stated)	17.6%	10.1%	4.8%	31.8%	-25.4%	-20.2%	22.1%	–	–	–	–	–	–	–	–	–	–
CN(CCOc1ccc(C2SCC(=O)N2Cc2ccccc2)cc1)c1ccccn1 (configuration not stated)	22.4%	22.2%	10.2%	9.83%	-16.4%	-4.3%	15.4%	–	–	–	–	–	–	–	–	–	–
CN(CCOc1ccc(C2NC(=O)CS2)cc1)c1ccccn1 (configuration not stated)	27.4%	–	19.3%	14%	-36.6%	-25.9%	18.5%	51.9%	5.53%	–	–	–	–	–	–	–	–
CN(C)C(=N)NC(=N)N [METFORMIN]	–	–	–	–	–	–	–	–	–	37%	6.8%	14.6%	12.1%	29.7%	29.1%	23.7%	–
CN(CCOc1ccc(CC2SC(=O)NC2=O)cc1)c1ccccn1 (configuration not stated) [ROSIGLITAZONE]	44.8%	–	26.4%	32.5%	-40.7%	-33.3%	53.7%	–	24%	–	–	–	–	–	–	–	61.6%
